Test results taken from publication PMC9588738 (Cancer research, 2022).

Tests used:
ZR75-PELP1 cells = experiment: MTT cell viability assay, ZR75-PELP1 cells; assay type: cell-based, human
Outline: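 ZR75-PELP1 cells were treated with peptide every 3 days, and MTT absorbance was read at day 7 (n=3). A screen compared ZR75 with ZR75-PELP1 cells.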

[1] = system: MCF7-TamR and MCF7-LTLT BC model cells; experiment: Cell viability of therapy-resistant cells treated with PIP1; assay type: cell-based, human; details: 7 days
[2] = system: PELP1-shRNA expressing ZR75 cells; experiment: MTT cell viability assay, PELP1 knockdown cells; assay type: cell-based, human; details: PELP1 knockdown vs control
PELP1 [3] = molecular target: T1, PELP1 (Homo sapiens, UniProt Q8IZL8); experiment: PELP1 degradation by Western blotting; assay type: cell-based; details: MCF7 cells, MG132 5 μM
Outline: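 ZR75 and MCF7 cells were exposed to graded test-compound concentrations for 24 h. For the proteasome arm, MCF7 cells received small molecule (10 μM, 4 and 6 h) or peptide (10 μM, 7 h), each ± MG132 (5 μM). Lysis used NP-40/Triton X-100 buffer with protease/phosphatase inhibitors and NEM. PELP1 was normalized to loading control, relative to untreated.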
Target sequence in this assay (Q8IZL8 whole entry): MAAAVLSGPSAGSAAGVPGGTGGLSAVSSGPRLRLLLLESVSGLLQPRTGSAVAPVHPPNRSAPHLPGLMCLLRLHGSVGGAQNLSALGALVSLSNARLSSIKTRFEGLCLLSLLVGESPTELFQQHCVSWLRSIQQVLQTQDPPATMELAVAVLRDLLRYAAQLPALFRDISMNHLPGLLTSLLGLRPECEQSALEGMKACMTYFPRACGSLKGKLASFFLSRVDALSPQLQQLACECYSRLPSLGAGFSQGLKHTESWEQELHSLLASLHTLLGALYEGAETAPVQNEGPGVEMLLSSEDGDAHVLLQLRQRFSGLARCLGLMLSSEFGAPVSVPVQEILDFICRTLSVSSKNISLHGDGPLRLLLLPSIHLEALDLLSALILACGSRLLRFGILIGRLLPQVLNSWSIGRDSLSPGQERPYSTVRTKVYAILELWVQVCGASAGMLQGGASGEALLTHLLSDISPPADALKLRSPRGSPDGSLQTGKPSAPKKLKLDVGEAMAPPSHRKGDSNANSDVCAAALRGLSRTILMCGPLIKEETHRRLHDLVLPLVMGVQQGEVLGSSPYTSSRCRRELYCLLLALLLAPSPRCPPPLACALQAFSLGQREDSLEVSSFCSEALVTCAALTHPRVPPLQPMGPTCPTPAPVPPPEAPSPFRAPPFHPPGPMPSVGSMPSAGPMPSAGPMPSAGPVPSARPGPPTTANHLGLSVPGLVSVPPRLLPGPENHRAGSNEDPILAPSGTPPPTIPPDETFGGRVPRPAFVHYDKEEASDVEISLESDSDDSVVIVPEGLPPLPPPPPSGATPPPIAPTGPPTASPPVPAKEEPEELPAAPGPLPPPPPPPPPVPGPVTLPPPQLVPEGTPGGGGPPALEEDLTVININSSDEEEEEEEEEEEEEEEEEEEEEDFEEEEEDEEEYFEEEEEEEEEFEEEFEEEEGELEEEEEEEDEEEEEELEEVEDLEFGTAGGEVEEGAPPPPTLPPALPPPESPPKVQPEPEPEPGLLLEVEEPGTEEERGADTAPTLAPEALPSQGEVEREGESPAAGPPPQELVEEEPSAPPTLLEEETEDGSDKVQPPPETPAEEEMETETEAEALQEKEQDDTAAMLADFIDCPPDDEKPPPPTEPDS

[4] = system: ZR75-PELP1 and MCF7-PELP1 cells; experiment: QCM chemotaxis cell migration assay; assay type: cell-based, human; details: 10 μM, 12 hours
PELP1 [5] = molecular target: T1, PELP1; experiment: Biotin-Avidin pull-down assays; assay type: binding; details: Biotin-tagged peptides, ZR75 nuclear lysate
Target sequence in this assay (Q8IZL8 2-1130): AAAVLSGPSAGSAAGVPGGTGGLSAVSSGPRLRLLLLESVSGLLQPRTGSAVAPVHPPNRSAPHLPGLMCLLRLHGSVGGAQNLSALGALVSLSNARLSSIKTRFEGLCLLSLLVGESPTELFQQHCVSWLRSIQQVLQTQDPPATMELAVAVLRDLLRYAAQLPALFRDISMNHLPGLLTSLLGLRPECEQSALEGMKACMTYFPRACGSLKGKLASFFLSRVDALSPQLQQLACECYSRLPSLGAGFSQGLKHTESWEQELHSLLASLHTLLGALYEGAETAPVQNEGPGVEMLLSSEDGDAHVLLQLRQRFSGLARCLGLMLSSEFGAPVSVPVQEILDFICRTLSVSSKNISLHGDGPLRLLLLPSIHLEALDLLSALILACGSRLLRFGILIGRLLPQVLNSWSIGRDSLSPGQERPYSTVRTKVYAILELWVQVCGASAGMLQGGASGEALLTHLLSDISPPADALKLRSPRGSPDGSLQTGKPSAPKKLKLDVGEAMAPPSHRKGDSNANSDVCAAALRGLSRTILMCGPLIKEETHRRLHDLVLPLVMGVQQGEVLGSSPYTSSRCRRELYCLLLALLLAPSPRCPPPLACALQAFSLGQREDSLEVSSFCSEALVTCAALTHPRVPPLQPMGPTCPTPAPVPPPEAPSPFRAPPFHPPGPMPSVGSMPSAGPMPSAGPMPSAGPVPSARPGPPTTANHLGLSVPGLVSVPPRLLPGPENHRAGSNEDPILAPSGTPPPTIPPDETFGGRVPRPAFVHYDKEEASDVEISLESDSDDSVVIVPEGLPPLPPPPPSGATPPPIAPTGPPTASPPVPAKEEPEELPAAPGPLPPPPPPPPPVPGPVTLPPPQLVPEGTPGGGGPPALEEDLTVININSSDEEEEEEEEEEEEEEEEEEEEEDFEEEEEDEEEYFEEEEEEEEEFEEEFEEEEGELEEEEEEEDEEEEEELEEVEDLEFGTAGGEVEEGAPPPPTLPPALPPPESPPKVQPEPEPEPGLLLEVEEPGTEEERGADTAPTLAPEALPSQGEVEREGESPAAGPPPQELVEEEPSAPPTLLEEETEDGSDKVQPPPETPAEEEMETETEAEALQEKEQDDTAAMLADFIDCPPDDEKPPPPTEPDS

[6] = system: E2 mediated ERE reporter activation; experiment: ERE-luciferase reporter assay; assay type: cell-based, human; details: ZR75-PELP1 (PIP1) or ZR75 (SMIP34) cells

Substance: PIP1: PELP1 inhibiting peptide with TAT signal; TAT-PIP1: GRKKRRQRRRGGMVEFRWSCPGRRKAKA (not fully specified; left off: Gal4 activation domain, end not stated, kept)
- comparison of activity between hits in MTT assays (ZR75-PELP1 cells): more efficient anti-proliferative activity than PIP2
- effect on PELP1-mediated proliferation (ZR75-PELP1 cells; TAT-tagged peptides every 3 days, read at 7 days): significantly inhibited PELP1-mediated proliferation
- effect on cell viability of therapy-resistant cells [1]: significantly reduced the cell viability
- activity when PELP1 is knocked down [2]: substantially reduced the activity of PIP1
- PELP1 degradation in presence of proteasome inhibitor MG132 (PELP1 [3]): attenuated PIP1 mediated degradation of PELP1
- cell migration [4]: significant decrease in the cell migration
- relative affinity to bind PELP1 (peptide pull-down) (PELP1 [5]): higher affinity to bind to PELP1 than PIP2
- E2 induced ERE reporter activity [6]: significantly decreased E2 mediated ERE reporter activation
